Columns and labels:
Streptococcus mutans [1] = test: Antimicrobial activity against Streptococcus mutans 6715 after 24 hrs by spectrophotometry; format: functional
Procedure, shortened: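 Inoculated with a 24-h S. mutans 6715 culture and incubated anaerobically at 37 °C. Growth read spectrophotometrically. Dilution series run in sets of five tubes. MIC is the lowest drug level with readings above 60% T at 24 h. Repeat determinations agreed.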

[2] = Octanol-phosphate buffer partition coefficient, log P of the compound at pH 11.5; format: physicochemical
Procedure, shortened: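 Compound partitioned between 0.05 M phosphate buffer (pH 11.5) and octanol, each pre-saturated with the other. Gentle shaking for 90 min at 25 ± 5 °C. Phase ratio and sample amount set so the buffer-layer absorbance fell between 0.2 and 0.9 (1-cm cell, buffer blank). Free-base P was corrected for degree of ionization using pKa.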

Streptococcus mutans [3] = test: Antimicrobial activity against Streptococcus mutans 6715 after 48 hrs by spectrophotometry; format: functional
Procedure, shortened: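 Trypticase soy broth with sucrose and the salt of the test agent dosed from ethanol, inoculated with a 24-h S. mutans 6715 culture. Incubated anaerobically at 37 °C. Growth measured spectrophotometrically at 48 h. Each dilution tested in sets of five tubes.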

[4] = Dissociation constant, pKa of the compound in 3:1 water:ethanol at 1 x 10 '-3 M; format: physicochemical
Procedure, shortened: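 pKa measured in duplicate by potentiometric titration in 3:1 water–ethanol at 10⁻³. pH recorded after each titrant addition, and pKa calculated by the Albert–Serjeant method.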

log(1/MIC) (Streptococcus mutans [1]) | logD [2] | log(1/MIC) (Streptococcus mutans [3]) | pKa at 1000 µM [4] | SMILES
5 | 3.13 | 5 |  | CCCCCC/N=C(N)/N=C(\N)Nc1ccc(Cl)cc1
3.04 | 2.14 | 3 | 10.8 | CCNC(=N)NC(=N)Nc1ccc(Cl)cc1
3.04 | 2.63 | 3 | 10.8 | CCCNC(=N)NC(=N)Nc1ccc(Cl)cc1
4 | 3.13 | 4 | 10.8 | CCCCNC(=N)NC(=N)Nc1ccc(Cl)cc1
5.4 | 4.93 | 5.4 |  | CCCCC(CC)CNC(=N)NC(=N)Nc1ccc(Cl)cc1 (stereo not drawn)
5.22 | 5.13 | 5.22 |  | CCCCCCCCNC(=N)NC(=N)Nc1ccc(Cl)cc1
5.1 | 6.13 | 5 |  | CCCCCCCCCCNC(=N)NC(=N)Nc1ccc(Cl)cc1
5 | 7.13 | 4.7 |  | CCCCCCCCCCCCNC(=N)NC(=N)Nc1ccc(Cl)cc1
5.4 | 4.93 | 5.3 |  | CCCCCCCCNC(=N)NC(=N)Nc1ccc(C)cc1
5.22 | 4.43 | 5.04 |  | CCCCCCCCNC(=N)NC(=N)Nc1ccccc1
5.3 | 5.43 | 5.15 |  | CCCCCCCCCCNC(=N)NC(=N)Nc1ccccc1
5.22 | 4.41 | 5 |  | CCCCCCCCNC(=N)NC(=N)Nc1ccc(OC)cc1
3.7 | 2.32 | 3.7 | 9.36 | CCOC(=N)NC(=N)Nc1ccc(Cl)cc1
3.3 | 2.64 | 3.3 | 9.35 | CC(C)OC(=N)NC(=N)Nc1ccc(Cl)cc1
4.15 | 3.32 | 4 |  | CCCCOC(=N)NC(=N)Nc1ccc(Cl)cc1
5.1 | 4.32 | 5 |  | CCCCCCOC(=N)NC(=N)Nc1ccc(Cl)cc1
5.52 | 5.32 | 5.3 |  | CCCCCCCCOC(=N)NC(=N)Nc1ccc(Cl)cc1
5.05 | 6.32 | 5.05 |  | CCCCCCCCCCOC(=N)NC(=N)Nc1ccc(Cl)cc1

Second part, the compound before the results:

SMILES | log(1/MIC) (Streptococcus mutans [1]) | logD [2] | log(1/MIC) (Streptococcus mutans [3]) | pKa at 1000 µM [4]
CNC(=N)NC(=N)Nc1ccc(Cl)cc1 | 3 | 1.58 | 3 | 10.6
CCCCC(CC)CNC(=N)NC(=N)Nc1ccc(C)cc1 (stereo not drawn) | 5.22 | 4.73 | 5.22 | 
CCCCCCNC(=N)NC(=N)Nc1cccc(C(F)(F)F)c1 | 5 | 4.31 | 4.96 | 
CCCCCCCCNC(=N)NC(=N)Nc1cccc(C(F)(F)F)c1 | 5.3 | 5.31 | 5.3 | 
N=C(NCCCCCCNC(=N)NC(=N)Nc1cccc(C(F)(F)F)c1)NC(=N)Nc1cccc(C(F)(F)F)c1 | 5.52 | 5.12 | 5.22 | 
N=C(NCCCCCCNC(=N)NC(=N)NC1CCCCC1)NC(=N)NC1CCCCC1 | 5.4 | 4.46 | 5.4 | 
N=C(NCCCCCCNC(=N)NC(=N)NC12CC3CC(CC(C3)C1)C2)NC(=N)NC12CC3CC(CC(C3)C1)C2 | 5 | 6.04 | 5 | 
CSc1ccc(NC(=N)NC(=N)NCCCCCCNC(=N)NC(=N)Nc2ccc(SC)cc2)cc1 | 5.4 | 4.58 | 5.4 | 
CCSc1ccc(NC(=N)NC(=N)NCCCCCCNC(=N)NC(=N)Nc2ccc(SCC)cc2)cc1 | 5.7 | 5.58 | 5.7 | 
CCCCSc1ccc(NC(=N)NC(=N)NCCCCCCNC(=N)NC(=N)Nc2ccc(SCCCC)cc2)cc1 | 5.7 | 7.58 | 5.52 | 
CCCCCSc1ccc(NC(=N)NC(=N)NCCCCCCNC(=N)NC(=N)Nc2ccc(SCCCCC)cc2)cc1 | 5.52 | 8.58 | 5.3 | 
CCCS(=O)(=O)c1ccc(NC(=N)NC(=N)NCCCCCCNC(=N)NC(=N)Nc2ccc(S(=O)(=O)CCC)cc2)cc1 | 3.7 | 2.1 | 3.7 | 
CCCCS(=O)(=O)c1ccc(NC(=N)NC(=N)NCCCCCCNC(=N)NC(=N)Nc2ccc(S(=O)(=O)CCCC)cc2)cc1 | 4.7 | 3.1 | 4.52 | 
CCCCCS(=O)(=O)c1ccc(NC(=N)NC(=N)NCCCCCCNC(=N)NC(=N)Nc2ccc(S(=O)(=O)CCCCC)cc2)cc1 | 5.52 | 4.1 | 5.4 | 
CCCCCCS(=O)(=O)c1ccc(NC(=N)NC(=N)NCCCCCCNC(=N)NC(=N)Nc2ccc(S(=O)(=O)CCCCCC)cc2)cc1 | 5.4 | 5.1 | 5.4 | 
CCCSc1ccc(NC(=N)NC(=N)NCCCCCCNC(=N)NC(=N)Nc2ccc(SCCC)cc2)cc1 | 5.3 | 6.58 | 5.22 | 
CCCCC(CC)CNC(=N)NC(=N)NCCCCCCNC(=N)NC(=N)NCC(CC)CCCC (stereo not drawn) [ALEXIDINE] | 5.15 | 7.04 | 5.1 | 
N=C(NCCCCCCNC(=N)NC(=N)Nc1ccc(Cl)cc1)NC(=N)Nc1ccc(Cl)cc1 [CHLORHEXIDINE] | 5.3 | 4.78 | 5.22 | 10.8
CC(C)NC(=N)NC(=N)Nc1ccc(Cl)cc1 [PROGUANIL] | 3.04 | 2.43 | 3 | 

Reference: ChEMBL document CHEMBL3227938, “Quantitative structure-activity relationships for biguanides, carbamimidates, and bisbiguanides as inhibitors of Streptococcus mutans No. 6715” (J Med Chem, 1979)
